Tm and folding enthalpy data for 37 sequences are collected here from the array DNA melting data of Ke et al. (doi:10.1101/2024.01.08.574731).

Data set [1] in a line: melting temperature; fluorescence melt of hairpins on a sequencing array, two-state fit, raised by 9.35 °C to match UV melts. The conditions noted are these: sodium 0.088 M. The essentials: (§1)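 Cy3 fluorescence of library hairpins on a sequenced MiSeq flow cell, with annealed Cy3 and quencher oligos, was imaged in 50 mM Na-HEPES pH 8.0, 25 mM NaCl in 2.5 °C steps up to 60 °C. Signals were normalised to pre-quench Cy3 and to control variants. Melting temperature and folding enthalpy came from bootstrapped two-state fits, inverse-variance combined over four replicates. Fitted temperatures were raised by 9.35 °C to match UV melts.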

Data set [2] in a line: folding enthalpy; higher = less favourable; fluorescence melt of hairpins on a sequencing array, two-state fit. To be noted: sodium 0.088 M. The essentials: as §1

Regarding GCTAGGCGAAAGCTAAGC (((..((....))..))), the Tm in data set [1] came out at 48.7 °C. Further, the folding enthalpy in data set [2] is -18.6 kcal/mol.

Consider GAATCCGGAAACGGATTC (((((((....))))))), for which, in data set [1], the Tm came to 63.6 °C. The folding enthalpy in data set [2] is -45.2 kcal/mol.

With GCACGCGAAAGCGCTGC ((((((....))).))), the Tm in data set [1] came to 62.4 °C. For the same sequence, in data set [2], the folding enthalpy is -18.4 kcal/mol.

As to GATCGTAGGACGATC ((((((...)))))), the Tm in data set [1] is 54.7 °C. The folding enthalpy in data set [2] is -44.2 kcal/mol.

In the case of GAACCCGAAAGGGACTTC ((((((....)))..))), the Tm in data set [1] turned out to be 42.9 °C. For the same sequence, the folding enthalpy in data set [2] is -20.2 kcal/mol.

As for GCTCAGAAATGAGC (((((....))))), the Tm in data set [1] worked out at 55.4 °C. Also, the folding enthalpy in data set [2] is -26.8 kcal/mol.

For GCAATGGGAAACCATTGC (((((((....))))))), in data set [1], the Tm stood at 66.2 °C. Moreover, the folding enthalpy in data set [2] is -39.2 kcal/mol.

Take GCGGGGCGCCGC ((((....)))): in data set [1], the Tm was 66.1 °C. Besides, the folding enthalpy in data set [2] is -14.7 kcal/mol.

For the sequence GCTTGGGGAAACTCAAGC (((((.(....).))))), the Tm in data set [1] came to 51.3 °C. In data set [2], the folding enthalpy was -35.8 kcal/mol.

CGGCCGCGGAAACGCCCG (((..(((....)))))): the Tm in data set [1] amounted to 42.2 °C. For the same sequence, the folding enthalpy in data set [2] is -20.9 kcal/mol.

On to GTTTTGCGAAAGCATAAC (((.(((....))).))), for which, in data set [1], the Tm is 45.3 °C. The folding enthalpy in data set [2] was -25.4 kcal/mol.

For GCTAAAGCGAAAGCTAGC (((..(((....)))))), the Tm in data set [1] was 47.3 °C. For the same sequence, the folding enthalpy in data set [2] was -21.4 kcal/mol.

As to GTGAAGCGAAAGCTGCAC (((.(((....))).))), the Tm in data set [1] came to 61 °C. Further, the folding enthalpy in data set [2] is -35 kcal/mol.

As to GGACTCGGAAACGAGTTC (.(((((....))))).), the Tm in data set [1] amounted to 53.6 °C. The folding enthalpy in data set [2] was -38.3 kcal/mol.

In the case of GATCCAACATGGATC ((((((...)))))), the Tm in data set [1] was found to be 50.4 °C. The folding enthalpy in data set [2] is -33.7 kcal/mol.

Consider GCACATGGAAACACGTGC ((((.((....)).)))), for which the Tm in data set [1] is 46.7 °C. The folding enthalpy in data set [2] was -41 kcal/mol.

For the sequence GATCTTCAAAAGATC ((((((...)))))), in data set [1], the Tm amounted to 41 °C. Moreover, the folding enthalpy in data set [2] was -19.2 kcal/mol.

For the sequence GTGGTACGAAAGTAGCAC (((.(((....))).))), the Tm in data set [1] was determined as 63.2 °C. The folding enthalpy in data set [2] was -42 kcal/mol.

Consider GATCGGCCGCCCGATC ((((((....)))))), for which, in data set [1], the Tm turned out to be 60.5 °C. Besides, the folding enthalpy in data set [2] is -40.4 kcal/mol.

Consider GAACACGGAAACGTGTCC (.(((((....))))).), for which, in data set [1], the Tm was found to be 45.2 °C. The folding enthalpy in data set [2] is -11.2 kcal/mol.

In the case of GCGCTAGGAAACCAGCGC (((((.(....).))))), the Tm in data set [1] stood at 57.3 °C. Moreover, in data set [2], the folding enthalpy was -45.4 kcal/mol.

GGAACGACGAAAGTCTCC (((..(((....)))))): the Tm in data set [1] was found to be 27.6 °C. For the same sequence, the folding enthalpy in data set [2] was -10.9 kcal/mol.

As for GGGTATGGAAACGTACCC (((((.(....).))))), the Tm in data set [1] is 50.1 °C. For the same sequence, in data set [2], the folding enthalpy was -42.7 kcal/mol.

GCGAATGAAAATTCGC ((((((....)))))): in data set [1], the Tm turned out to be 65 °C. Besides, the folding enthalpy in data set [2] was -36.3 kcal/mol.

As for GATCATATAAATGATC ((((((....)))))), the Tm in data set [1] was 43.7 °C. Also, the folding enthalpy in data set [2] is -29.9 kcal/mol.

Turning to GATCACTCAAGTGATC ((((((....)))))), the Tm in data set [1] was determined as 57 °C. The folding enthalpy in data set [2] is -49.2 kcal/mol.

Take CGCCGCGGAAACGCAGCG (((.(((....))).))): the Tm in data set [1] came to 59 °C. Moreover, the folding enthalpy in data set [2] was -37.5 kcal/mol.

Regarding GTCATCGAAAGATTTGAC ((((((....)))..))), in data set [1], the Tm worked out at 29.4 °C. In addition, the folding enthalpy in data set [2] is -13.2 kcal/mol.

Regarding GCCGGGCGAAAGCGCCGC ((.(.((....)).).)), the Tm in data set [1] is 48.7 °C. In addition, in data set [2], the folding enthalpy is -11.5 kcal/mol.

In the case of GAACTGCGAAAGCACTTC (((.(((....))).))), the Tm in data set [1] was 28.4 °C. Also, in data set [2], the folding enthalpy was -10.9 kcal/mol.

In the case of GTTCACCGAAAGGTTAAC (((.(((....))).))), the Tm in data set [1] was found to be 42.3 °C. In addition, the folding enthalpy in data set [2] was -26.4 kcal/mol.

For the sequence GGATGGACGAAAGTCTCC (((..(((....)))))), in data set [1], the Tm came out at 32.5 °C. Besides, in data set [2], the folding enthalpy was -13.6 kcal/mol.

GATCTCTCCCGAGATC ((((((....)))))): the Tm in data set [1] worked out at 52.1 °C. Moreover, the folding enthalpy in data set [2] was -41.2 kcal/mol.

For GGGGTAGGAAACTACCTC (.(((((....))))).), the Tm in data set [1] is 48 °C. Moreover, in data set [2], the folding enthalpy was -20 kcal/mol.

With GATCGTGATTACGATC ((((((....)))))), in data set [1], the Tm came to 56 °C. Further, the folding enthalpy in data set [2] was -38.8 kcal/mol.

Regarding GGTCTCGAAAGAGAGACC ((((((....)))..))), the Tm in data set [1] was 54.9 °C. The folding enthalpy in data set [2] is -29.6 kcal/mol.

On to GGGGTCGAAAGACTTCCC ((((((....)))..))), for which the Tm in data set [1] is 39 °C. The folding enthalpy in data set [2] is -15.6 kcal/mol.
